Source: PubChem BioAssay
This excerpt belongs to a sample that is enriched for hits.
CHOP inh: inhibitors of CHOP promoter induction, primary screen, cell-based, unfolded protein response, luciferase reporter; actives 3.8% (n = 220,000); CHO-K1 CHOP-promoter luciferase, tunicamycin-induced, 15-18 h; inhibition, % at 10 µM;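 active = compounds that reduced the stress-induced luciferase reporter signal by more than about 70% of percent inhibition, limit read from the data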
NOD2-RIPK2 inh: NOD2-RIPK2 binding disruptors in cells, primary screen, fluorescence, CHO cells, BLA complementation; inhibition, % at 4.98 µM; actives 0.38% (n = 360,000); AID 624267, 2012; Receptor-interacting serine/threonine-protein kinase 2 (Homo sapiens), O43353; CCF4 ratio; in the data active = inhibition above about 21%
Target sequence (O43353 whole entry, looked up): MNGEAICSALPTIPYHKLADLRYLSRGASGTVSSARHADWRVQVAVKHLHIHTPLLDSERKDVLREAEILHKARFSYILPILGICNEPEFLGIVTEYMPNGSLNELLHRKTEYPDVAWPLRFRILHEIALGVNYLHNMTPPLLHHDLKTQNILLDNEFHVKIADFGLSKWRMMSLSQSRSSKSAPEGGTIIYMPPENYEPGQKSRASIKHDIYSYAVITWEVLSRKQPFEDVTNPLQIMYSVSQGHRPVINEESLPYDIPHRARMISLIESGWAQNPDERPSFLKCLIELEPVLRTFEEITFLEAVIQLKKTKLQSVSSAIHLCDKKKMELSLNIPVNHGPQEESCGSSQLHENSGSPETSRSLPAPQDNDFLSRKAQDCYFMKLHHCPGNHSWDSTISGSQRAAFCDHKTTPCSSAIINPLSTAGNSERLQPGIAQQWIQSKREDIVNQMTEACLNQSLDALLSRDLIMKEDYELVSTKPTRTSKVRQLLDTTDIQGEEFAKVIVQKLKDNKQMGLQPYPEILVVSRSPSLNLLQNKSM
UPR CHOP act: activators of apoptotic CHOP UPR arm, primary screen, cell-based, CHO-CHOP luciferase reporter, luminescence, uHTS. UPR activation; percent of tunicamycin response over DMSO baseline. activation, % at 10 µM. actives 0.34% (n = 330,000). AID 449763, 2010;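 active = at 10 µM dose, activation of 40% or more, normalized to positive control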
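measured by = luciferase luminescence | assay system = CHO-CHOP cells, stable luciferase reporter of PERK-eIF2a-CHOP signalling | amount = 500 reporter cells seeded per well | timing = 6 h compound exposure at 37 °C after overnight seeding | controls = positive tunicamycin 10 µg/mL, negative DMSO alone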
TLR9-MyD88 block: inhibitors of TLR9-MyD88 association in cells, primary screen, cell-based, CHO, BLA complementation, fluorescence | inhibition, % at 4.98 µM | CCF4 FRET ratio | actives 0.21% (n = 340,000);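 active = inhibition above the mean over all tested compounds plus 3 SD, cut at about 21% in these data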
TLR4-MyD88 BLA: inhibitors of TLR4-MyD88 association in cells, primary screen, cell-based, HeLa CL3-4, BLA complementation, FRET ratio | Toll-like receptor 4 (Homo sapiens) + Myeloid differentiation primary response protein … | HeLa CL3-4 TLR4/MyD88 BLA complementation | inhibition, % at 8.4 µM | actives 0.18% (n = 200,000) | AID 861, 2007; in the data active = inhibition above about 25%
XBP1 UPR activ: activators of adaptive XBP1 UPR arm, primary screen, cell-based, CHO-XBP1 luciferase reporter, luminescence, uHTS; IRE1-XBP1 UPR activation; percent of tunicamycin response, DMSO as zero; activation, % at 20 µM; actives 0.33% (n = 330,000);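 active = versus positive control, 20 µM dose yields 30% or more activation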
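assay system = CHO-XBP1 luciferase reporter cells | amount = 1000 cells/well | buffer or medium = F12 plus 10% FBS | compound dosing = single point, 20 µM final compound, 1% DMSO | incubation = 16-18 h cell attachment at 37 °C, then 6 h compound exposure | detection = Steady-Glo luminescence read | controls = tunicamycin 10 µg/mL and vehicle-only wells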
CHOP confirm: retest of CHOP induction inhibitors, confirmation, cell-based | shares compounds with CHOP inh | inhibition, % at 10 µM | CHO-CHOP promoter luciferase reporter, tunicamycin-induced, luminescence | AID 504437, 2011 | actives 45% (n = 2,100);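 active = mean of three repeat readings of reporter signal inhibition above a set limit, cut at about 70% in these data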
Large screens that a line does not name were inactive (follow-up assays come after a bar, where shown).

Cc1nn(CCC#N)c2nc(-c3ccccc3)cc(C(F)(F)F)c12	CHOP inh 105.7 | CHOP confirm 83.4
CCOC(=O)Cc1csc(NC(=O)NC2(C(F)(F)F)Oc3ccc(Cl)cc3O2)n1 (centres undefined)	CHOP inh 104.6 | CHOP confirm 111.3
CCn1c(SCC(=O)O)nnc1-c1cccnc1	none
COc1ccc(CN2CCNC(=O)C2CC(=O)N(C)C2CCCCC2)cc1OC (centres undefined)	none (no result: CHOP inh, UPR CHOP act, TLR4-MyD88 BLA, XBP1 UPR activ)
O=C(CCl)Nc1cccc(-c2cnc3ccccc3n2)c1	none (no result: CHOP inh) | CHOP confirm 84
COc1ccc(-c2c3c(nc4sc5c(=O)[nH]c(C)nc5c24)CCC3)cc1	CHOP inh 113 | CHOP confirm inactive
CN(C)CCN1CCN(C2CN(Cc3ccc([N+](=O)[O-])cc3)S(=O)(=O)C2)CC1 (centres undefined)	none (no result: CHOP inh, UPR CHOP act, TLR9-MyD88 block, TLR4-MyD88 BLA, XBP1 UPR activ)
CN(C)S(=O)(=O)c1cccc(NC(=O)COC(=O)c2cccn2C)c1	none
CC/C(=N\Nc1ccccc1[N+](=O)[O-])c1ccc(O)cc1	CHOP inh 99.6 (no result: TLR9-MyD88 block) | CHOP confirm inactive
COc1cccc2sc(NC(=O)c3ccc(Br)s3)nc12	CHOP inh 104.2 | CHOP confirm inactive
Cc1cc(C(=O)COC(=O)c2ccccc2O)c(C)n1Cc1cccs1	CHOP inh 108.7 | CHOP confirm 111.0
OCCNCc1cc(Br)ccc1OCc1ccc(Cl)cc1	none
CC(=O)Nc1ccc(OCC(O)Cn2c3ccccc3c3ccccc32)c(C)c1 (centres undefined)	none
CC(/C=C1\SC(=O)N(CCCC(=O)O)C1=O)=C\c1ccccc1	CHOP inh 101.1 (no result: UPR CHOP act, XBP1 UPR activ) | CHOP confirm 110.1
CC(=O)Nc1ccc(NC2=Nc3ccccc3N3C2=Nc2c(c(C)nn2-c2ccccc2)C3c2ccccc2)cc1 (centres undefined)	CHOP inh 106.0 | CHOP confirm 119.2
CCC(C)c1ccc(NC(=S)NCc2ccccc2OC)cc1 (centres undefined)	CHOP inh 97.0 (no result: UPR CHOP act, XBP1 UPR activ) | CHOP confirm inactive
Cc1ccc(-c2nc3ccccc3s2)cc1NC(=O)c1cc(-n2cnnc2)ccc1Cl	CHOP inh 100.0 | CHOP confirm inactive
O=C(Cc1cccc(NC(=O)C2CCCN(C(=O)C3CCCC3)C2)c1)Nc1ccc(C(=O)N2CCOCC2)cc1 (centres undefined)	none (no result: CHOP inh, UPR CHOP act, TLR4-MyD88 BLA, XBP1 UPR activ)
CCOC(=O)c1cnc(-n2nc(C)cc2C)nc1Nc1ccc(O)cc1	CHOP inh 103.9 (no result: TLR4-MyD88 BLA) | CHOP confirm 110.4
COC(=O)NNC(=O)c1ccccc1C	none
COC(=O)c1ccc2c(c1)C(C)(C)C(/C=C/c1ccccc1O)=[N+]2C	CHOP inh 108.4 | CHOP confirm 120.3
O=C(Nc1ccc(C(F)(F)F)cc1[N+](=O)[O-])O[C@H]1[C@H](Cc2ccccc2)NS(=O)(=O)[C@H]2C[C@@H]3C=C[C@]12O3	none (no result: CHOP inh, TLR4-MyD88 BLA)
FC(F)(F)c1cc(-c2cccs2)nc(N2CCOCC2)n1	CHOP inh 100.1 | CHOP confirm inactive
CC(=O)Nc1ccc(NS(=O)(=O)c2cc([N+](=O)[O-])ccc2C)cc1	none
COc1cccc(N(C(=O)Cn2nnc(-c3ccc(F)cc3)n2)C(C(=O)NCC2CCCO2)c2ccc(Cl)cc2)c1 (centres undefined)	none
Cc1ccc(-n2nnnc2SCC(=O)Nc2nc(-c3ccc(F)cc3)cs2)cc1C	none
COc1ccc(-c2ccc(C#N)c(OC)n2)cc1	none (no result: TLR9-MyD88 block)
CCOC(=O)C(C(=O)OCC)C(C(=O)OCC)N1CCOCC1 (centres undefined)	CHOP inh 102.4 | CHOP confirm inactive
Clc1ccc(C2=CC(c3ccco3)n3ncnc3N2)cc1 (centres undefined)	none
COc1ccc(C(C(=O)Nc2ccc3c(c2)OCCO3)n2c(=O)c(-c3ccco3)nc3ccccc32)cc1 (centres undefined)	none (no result: CHOP inh, UPR CHOP act, TLR9-MyD88 block, TLR4-MyD88 BLA, XBP1 UPR activ)
N#Cc1c(NCCN)nc(-c2ccco2)c2c1CCCC2	CHOP inh 104.7 | CHOP confirm inactive
Cc1csc(NC(=O)Cc2coc3cc(C)c(C(C)C)cc23)n1	CHOP inh 99.4 | CHOP confirm inactive
CCOc1cccc(CNc2ccc(O)cc2)c1OCc1ccc(Cl)cc1Cl	CHOP inh 100.5 | CHOP confirm 112.2
Nc1ccc(Nc2ccncc2)cc1	none (no result: CHOP inh, UPR CHOP act, TLR4-MyD88 BLA, XBP1 UPR activ)
CC1(C)CC(C(CCN(Cc2ccccc2)C(=O)c2ccco2)c2ccc(F)cc2)CCO1 (centres undefined)	CHOP inh 101.0 (no result: UPR CHOP act, XBP1 UPR activ) | CHOP confirm 79.0
O=c1[nH]c(=S)[nH]c(O)c1N=Nc1ccc(-c2ccccc2)cc1[N+](=O)[O-]	CHOP inh 102 (no result: NOD2-RIPK2 inh, UPR CHOP act, TLR9-MyD88 block, XBP1 UPR activ) | CHOP confirm inactive
CC(=O)c1ccc(S(=O)(=O)N2CCC(NC(=O)Nc3cccc(F)c3)CC2)cc1	none
CCCC(=O)N1CCN(c2ccc(NC(=O)c3cc4ccccc4o3)cc2Cl)CC1	none (no result: CHOP inh) | CHOP confirm 109
C=CCSc1nc2ccccc2n1C(=O)/C=C/c1cc(OC)c(OC)c(OC)c1	CHOP inh 111.0 | CHOP confirm 109.1
COCCn1c(=NC(=O)/C=C/c2ccccc2)sc2cc(NC(C)=O)ccc21	CHOP inh 99.9 | CHOP confirm inactive
O=C(Cc1csc(Nc2nc(=S)[nH]c3ccccc23)n1)N1CCN(c2cccc(C(F)(F)F)c2)CC1	CHOP inh 106.8 | CHOP confirm inactive
CC1CCC(NC(=O)c2ccc(CNc3c(NC4CCCCC4)c(=O)c3=O)cc2)CC1 (centres undefined)	none
O=S(=O)(NCC(Nc1ccc(Cl)cc1)c1ccccc1)c1ccc(Cl)cc1 (centres undefined)	CHOP inh 107.9 | CHOP confirm 112.1
O=C(Nc1ccccc1C(F)(F)F)c1cc(-c2cccc(O)c2)on1	CHOP inh 96.8 | CHOP confirm inactive
CCN(CC)C(=O)C1=C(C)N(Cc2ccc(OC)cc2)C(=O)C(CC(=O)NCc2cccc3ccccc23)C1 (centres undefined)	none (no result: CHOP inh, UPR CHOP act, TLR4-MyD88 BLA, XBP1 UPR activ)
O=C(Nc1cccc(C(F)(F)F)c1)NC1CCN(S(=O)(=O)c2ccc(F)cc2)CC1	CHOP inh 99.8 | CHOP confirm 94.3
NC(=O)CC1(c2ccccc2)CCCCC1	none (no result: CHOP inh, UPR CHOP act, TLR4-MyD88 BLA, XBP1 UPR activ)
N#C/C(=C\c1ccc([N+](=O)[O-])o1)c1nc2ccccc2[nH]1	CHOP inh 106.5 (no result: NOD2-RIPK2 inh, TLR9-MyD88 block) | CHOP confirm 127.1
COC(=O)C(CC(=O)c1ccc(Br)cc1)n1cccn1 (centres undefined)	none (no result: CHOP inh, TLR4-MyD88 BLA)
